Common to all, as to assay type: functional
One assay concerns T47D. Briefly: Cytotoxicity against human T47D cells assessed as cell growth at 10^-5 M after 48 hrs by SRB assay. As to conditions: read-out: Activity. In a few lines:
(§1)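 NCI human tumor cell line panel from nine cancer types. Each line was inoculated and preincubated 24–48 h, then exposed to a single concentration (10^-5 M) for 48 h. Growth was read by sulforhodamine B protein staining, measured spectrophotometrically. Value reported as percent growth of treated cells relative to untreated controls.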
A general note: The SRB assay estimates cell density from bound dye.

A further assay deals with PC-3. Briefly: Growth inhibition of human PC3 cells after 48 hrs by SRB assay. The conditions noted are these: PC-3, 48 h. In a few lines:
(§2)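 NCI panel of about 60 human tumor lines, 48 h continuous exposure at five 10-fold dilutions from 10^-4 to 10^-8 M. SRB protein staining was read as absorbance at time zero, in untreated controls and at each concentration. GI50 is the concentration giving 50% lower net protein increase than controls. TGI is where Ti = Tz, and LC50 is 50% protein loss versus start.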

Another assay relates to SNB-19. The assay can be described thus: Cytotoxicity against human SNB19 cells assessed as cell growth at 10^-5 M after 48 hrs by SRB assay. As to conditions: SNB-19, 48 h, read-out: Activity. In a few lines:
as §1

The test system of the next assay is NCI-H460. The assay can be described thus: Cytotoxicity against human NCI-H460 cells assessed as cell growth at 10^-5 M after 48 hrs by SRB assay. The conditions noted are these: NCI-H460, 48 h, read-out: Activity. In outline:
as §1

Assay [1] concerns Photobacterium leiognathi. Briefly: Antibacterial activity against Photobacterium leiognathi Sh1 assessed as inhibition of bacterial luminescence at 0.25 mg/mL after 10 mins by bioluminometry-based chronic action test. The conditions noted are these: in the assay text read “after 16 to 18 hrs” for “after 10 mins”. The arrangement: scale not given: the % may be the effect or the level left. In a few lines: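 Chronic (growth plus luminescence) test with P. leiognathi Sh1 at 10^5 cells/mL in chloride solution, compounds added in DMSO. After 10 min at 25 °C, growth medium added at 1:50 and the mix incubated 16–18 h at 30 °C. Luminescence then measured by bioluminometer as % of untreated control. Tetracycline reference.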

A further assay deals with SF-268. The assay can be described thus: Cytotoxicity against human SF268 cells assessed as cell growth at 10^-5 M after 48 hrs by SRB assay. As to conditions: SF-268, 48 h, read-out: Activity. In a few lines: as §1
A further assay concerns NCI-H322M. Briefly: Cytotoxicity against human NCI-H322M cells assessed as cell growth at 10^-5 M after 48 hrs by SRB assay. The conditions noted are these: read-out: Activity. In outline: as §1
The test system of the next assay is 786-0. Briefly: Growth inhibition of human 786-0 cells after 48 hrs by SRB assay. As to conditions: 786-0, 48 h. In outline: as §2
The subject of a further assay is OVCAR-3. Briefly: Cytotoxicity against human OVCAR3 cells assessed as cell growth at 10^-5 M after 48 hrs by SRB assay. As to conditions: OVCAR-3, 48 h, read-out: Activity. In outline: as §1
The next assay deals with SNB-75. The assay can be described thus: Growth inhibition of human SNB75 cells after 48 hrs by SRB assay. The conditions noted are these: SNB-75, 48 h. In a few lines: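 NCI 60-cell-line human tumor panel. Cells were inoculated and preincubated for 24–48 h, then exposed continuously to compound for 48 h. Primary screen used a single 10^-5 M concentration. Growth was measured by sulforhodamine B protein staining, read spectrophotometrically, and reported as percent growth versus untreated controls. Selected compounds were also run at five 10-fold dilutions (10^-4 to 10^-8 M) to derive GI50 from time-zero-corrected absorbances.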

The next assay has as its system HOP-92. The assay can be described thus: Cytotoxicity against human HOP92 cells assessed as cell growth at 10^-5 M after 48 hrs by SRB assay. The conditions noted are these: HOP-92, 48 h, read-out: Activity. In a few lines: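 NCI 60-cell-line one-dose primary screen: cells inoculated and preincubated 24–48 h, then test agent added at a single 10^-5 M concentration for a further 48 h. Endpoint is sulforhodamine B protein staining read spectrophotometrically. Reported as percent growth relative to untreated control cells.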

For another assay, the system named is SW-620. Briefly: Cytotoxicity against human SW620 cells assessed as cell growth at 10^-5 M after 48 hrs by SRB assay. The conditions noted are these: SW-620, 48 h, read-out: Activity. In a few lines:
as §1

Another assay concerns RPMI-8226. The assay can be described thus: Growth inhibition of human RPMI8226 cells after 48 hrs by SRB assay. The conditions noted are these: RPMI-8226, 48 h. In outline:
as §2

The test system of the next assay is MDA-MB-468. The assay can be described thus: Growth inhibition of human MDA-MB-468 cells after 48 hrs by SRB assay. The conditions noted are these: MDA-MB-468, 48 h. In outline: as §2
The mark [2] stands for this setting: read-out: pLC50 (the source's name) (converted).

One may read the GI50 as the concentration that inhibits growth by half. For `CCC1C2CCC(C2)C1NC(=O)CSc1nc2ccccc2c2nc(=O)c(-c3ccc(OC)cc3)nn12` (centres undefined), the growth at 10 µM in the assay on T47D was -11.3%; with SNB-19, 39.8%; in the assay on NCI-H460 it was 56%; in the assay with SF-268, 66.3%; in the assay with NCI-H322M, 65.6%; with OVCAR-3, -69.7%. The growth at 10 µM in the assay with HOP-92 is 57%; in the assay with SW-620, 45.9%. The GI50 was 2.82 µM in the assay on PC-3; 3.02 µM in the assay on 786-0; 3.09 µM in the assay with SNB-75; 2.95 µM with RPMI-8226; 1.35 µM in the assay with MDA-MB-468. Besides, the CC50 in the assay on PC-3 (setting [2]) was greater than 50.1 µM; in the assay on 786-0 (setting [2]) it was greater than 50.1 µM; with SNB-75 (setting [2]) it was 30.9 µM; in the assay with RPMI-8226 (setting [2]), greater than 50.1 µM; in the assay on MDA-MB-468 (setting [2]) it was 30.2 µM. Also, the TGI was 24.5 µM in the assay on PC-3 (read-out: pTGI (converted)); 15.8 µM in the assay on 786-0 (read-out: pTGI (converted)); 11.5 µM in the assay with SNB-75 (read-out: pTGI (converted)); 38 µM with RPMI-8226 (read-out: pTGI (converted)); 3.98 µM in the assay on MDA-MB-468 (read-out: pTGI (converted)). The Activity in [1] was 80%.

The values above are taken from ChEMBL document CHEMBL1914438, “Synthesis and biological activity of novel N-cycloalkyl-(cycloalkylaryl)-2-[(3-R-2-oxo-2H-[1,2,4]triazino[2,3-c]quinazoline-6-yl)thio]acetamides” (2011).
